Results as given in ChEMBL document CHEMBL1926518, “Synthesis of macrolones with central piperazine ring in the linker and its influence on antibacterial activity” (2011).
In brackets after ≈: the same amount, converted by molar mass.

Legend:
Assay type in all cases: functional
Streptococcus pneumoniae [1] = test: Antibacterial activity against efflux-mediated macrolide-resistant Streptococcus pneumoniae Ci137 by broth microdilution technique
How it was run: (§1)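 MICs were determined by CLSI broth microdilution, with double dilutions of compound. In the streptococcal medium, 5% horse serum replaced lysed blood. Streptococci were grown on Columbia agar with 5% sheep blood before testing. Results are given in µg/mL.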

Staphylococcus aureus [2] = test: Antibacterial activity against erythromycin-sensitive Staphylococcus aureus ATCC 13709 by broth microdilution technique
How it was run: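 MIC by broth microdilution per CLSI guidelines with doubling dilutions of compounds. Before testing, staphylococci were grown on Mueller–Hinton agar. Values reported in µg/mL.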

Streptococcus pneumoniae [3] = test: Antibacterial activity against constitutive macrolide, licosamide and streptogramin-resistant Streptococcus pneumoniae 58 Spain by broth microdilution technique; how it was run: as §1
Staphylococcus aureus [4] = test: Antibacterial activity against constitutive macrolide, licosamide and streptogramin-resistant Staphylococcus aureus PK2 by broth microdilution technique
How it was run: (§2)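 MICs were determined by CLSI broth microdilution, with double dilutions of compound. Staphylococci were grown on Mueller–Hinton agar before testing. Results are given in µg/mL.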

Streptococcus pneumoniae [5] = test: Antibacterial activity against erythromycin-sensitive Streptococcus pneumoniae SP030 by broth microdilution technique
How it was run: (§3)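 Streptococcal MICs by CLSI broth microdilution with doubling dilutions, but with 5% horse serum in the medium in place of lysed blood. Before testing, strains were grown on Columbia agar with 5% sheep blood. Values reported in µg/mL.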

Staphylococcus aureus [6] = test: Antibacterial activity against efflux-mediated macrolide-resistant Staphylococcus aureus PK1 by broth microdilution technique; how it was run: as §2
Staphylococcus aureus [7] = test: Antibacterial activity against inducible macrolide, licosamide and streptogramin-resistant Staphylococcus aureus 90256/97 by broth microdilution technique; how it was run: as §2
Haemophilus influenzae = test: Antibacterial activity against Haemophilus influenzae ATCC 49247 by broth microdilution technique
How it was run: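 MIC by broth microdilution per CLSI guidelines with doubling dilutions of compounds. Before testing, organisms were grown on Mueller-Hinton chocolate agar. Values reported in µg/mL.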

Streptococcus pneumoniae [8] = test: Antibacterial activity against inducible macrolide-resistant, constitutive licosamide and streptogramin-resistant Streptococcus pneumoniae 134 GR-Micro by broth microdilution technique; how it was run: as §1
Streptococcus pyogenes [9] = test: Antibacterial activity against erythromycin-sensitive Streptococcus pyogenes 3565 by broth microdilution technique; how it was run: as §3
Streptococcus pyogenes [10] = test: Antibacterial activity against constitutive macrolide, licosamide and streptogramin-resistant Streptococcus pyogenes 166 GR-Micro by broth microdilution technique; how it was run: as §1
Streptococcus pyogenes [11] = test: Antibacterial activity against efflux-mediated macrolide-resistant Streptococcus pyogenes 3 Finland by broth microdilution technique; how it was run: as §1
Moraxella catarrhalis = test: Antibacterial activity against Moraxella catarrhalis ATCC 23246 by broth microdilution technique
How it was run: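 MIC by broth microdilution per CLSI guidelines with doubling dilutions of compounds. Before testing, organisms were grown on Columbia agar with 5% sheep blood. Values reported in µg/mL.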

Streptococcus pyogenes [12] = test: Antibacterial activity against inducible macrolide, licosamide and streptogramin-resistant Streptococcus pyogenes Finland 11 by broth microdilution technique; how it was run: as §1

| Compound | MIC (Streptococcus pneumoniae [1]) [µg/mL] | MIC (Staphylococcus aureus [2]) [µg/mL] | MIC (Streptococcus pneumoniae [3]) [µg/mL] | MIC (Staphylococcus aureus [4]) [µg/mL] | MIC (Streptococcus pneumoniae [5]) [µg/mL] | MIC (Staphylococcus aureus [6]) [µg/mL] | MIC (Staphylococcus aureus [7]) [µg/mL] | MIC (Haemophilus influenzae) [µg/mL] | MIC (Streptococcus pneumoniae [8]) [µg/mL] | MIC (Streptococcus pyogenes [9]) [µg/mL] | MIC (Streptococcus pyogenes [10]) [µg/mL] | MIC (Streptococcus pyogenes [11]) [µg/mL] | MIC (Moraxella catarrhalis) [µg/mL] | MIC (Streptococcus pyogenes [12]) [µg/mL] |
| --- | --- | --- | --- | --- | --- | --- | --- | --- | --- | --- | --- | --- | --- | --- |
| CCOC(=O)c1cn(CC)c2ccc(C#CCN3CCN(CCC(=O)O[C@H]4[C@H](C)O[C@@H](O[C@H]5[C@H](C)[C@@H](O[C@@H]6O[C@H](C)C[C@H](N(C)C)[C@H]6O)[C@](C)(O)C[C@@H](C)CN(C)[C@H](C)[C@@H](OC)[C@](C)(O)[C@@H](CC)OC(=O)[C@@H]5C)C[C@@]4(C)OC)CC3)cc2c1=O | ≤ 0.125 | 4 (≈ 3.38 µM) | 1 (≈ 0.844 µM) | > 64 | ≤ 0.125 | > 64 | > 64 | 32 (≈ 27 µM) | 0.5 (≈ 0.422 µM) | ≤ 0.125 | 32 (≈ 27 µM) | 1 (≈ 0.844 µM) | 8 (≈ 6.75 µM) | 0.25 (≈ 0.211 µM) |
| CCOC(=O)c1cn(C2CC2)c2ccc(C#CCN3CCN(CCC(=O)O[C@H]4[C@H](C)O[C@@H](O[C@H]5[C@H](C)[C@@H](O[C@@H]6O[C@H](C)C[C@H](N(C)C)[C@H]6O)[C@](C)(O)C[C@@H](C)CN(C)[C@H](C)[C@@H](OC)[C@](C)(O)[C@@H](CC)OC(=O)[C@@H]5C)C[C@@]4(C)OC)CC3)cc2c1=O | ≤ 0.125 | 4 (≈ 3.34 µM) | 0.5 (≈ 0.418 µM) | > 64 | ≤ 0.125 | 64 (≈ 53.5 µM) | > 64 | 16 (≈ 13.4 µM) | 0.25 (≈ 0.209 µM) | ≤ 0.125 | 32 (≈ 26.7 µM) | 0.5 (≈ 0.418 µM) | 4 (≈ 3.34 µM) | ≤ 0.125 |
| CC[C@H]1OC(=O)[C@H](C)[C@@H](O[C@H]2C[C@@](C)(OC)[C@@H](OC(=O)CCN3CCN(CC#Cc4ccc5c(c4)c(=O)c(C(=O)O)cn5CC)CC3)[C@H](C)O2)[C@H](C)[C@@H](O[C@@H]2O[C@H](C)C[C@H](N(C)C)[C@H]2O)[C@](C)(O)C[C@@H](C)CN(C)[C@H](C)[C@@H](OC)[C@]1(C)O | ≤ 0.125 | 0.25 (≈ 0.216 µM) | 4 (≈ 3.46 µM) | > 64 | ≤ 0.125 | 0.5 (≈ 0.432 µM) | 8 (≈ 6.92 µM) | 1 (≈ 0.865 µM) | 8 (≈ 6.92 µM) | ≤ 0.125 | 16 (≈ 13.8 µM) | ≤ 0.125 | 0.5 (≈ 0.432 µM) | ≤ 0.125 |
| CCOC(=O)c1cn(CC)c2ccc(CCCN3CCN(CCC(=O)O[C@H]4[C@H](C)O[C@@H](O[C@H]5[C@H](C)[C@@H](O[C@@H]6O[C@H](C)C[C@H](N(C)C)[C@H]6O)[C@](C)(O)C[C@@H](C)CN(C)[C@H](C)[C@@H](OC)[C@](C)(O)[C@@H](CC)OC(=O)[C@@H]5C)C[C@@]4(C)OC)CC3)cc2c1=O | 2 (≈ 1.68 µM) | 4 (≈ 3.37 µM) | 8 (≈ 6.73 µM) | > 64 | ≤ 0.125 | > 64 | > 64 | 32 (≈ 26.9 µM) | 32 (≈ 26.9 µM) | ≤ 0.125 | > 64 | 2 (≈ 1.68 µM) | 0.25 (≈ 0.21 µM) | 2 (≈ 1.68 µM) |
| CC[C@H]1OC(=O)[C@H](C)[C@@H](O[C@H]2C[C@@](C)(OC)[C@@H](OCCCN3CCN(C/C=C/c4ccc5c(c4)c(=O)c(C(=O)O)cn5CC)CC3)[C@H](C)O2)[C@H](C)[C@@H](O[C@@H]2O[C@H](C)C[C@H](N(C)C)[C@H]2O)[C@](C)(O)C[C@@H](C)CN(C)[C@H](C)[C@@H](O)[C@]1(C)O | 8 (≈ 7.08 µM) | 2 (≈ 1.77 µM) | 32 (≈ 28.3 µM) | > 64 | ≤ 0.125 | 8 (≈ 7.08 µM) | > 64 | 16 (≈ 14.2 µM) | > 64 | ≤ 0.125 | 64 (≈ 56.6 µM) | 4 (≈ 3.54 µM) | 0.5 (≈ 0.442 µM) | 1 (≈ 0.885 µM) |
| CC[C@H]1OC(=O)[C@H](C)[C@@H](O[C@H]2C[C@@](C)(OC)[C@@H](O)[C@H](C)O2)[C@H](C)[C@@H](O[C@@H]2O[C@H](C)C[C@H](N(C)C)[C@H]2O)[C@](C)(O)C[C@@H](C)CN(C)[C@H](C)[C@@H](O)[C@]1(C)O [AZITHROMYCIN] | 8 (≈ 10.7 µM) | 0.5 (≈ 0.668 µM) | > 64 | > 64 | ≤ 0.125 | > 64 | > 64 | 1 (≈ 1.34 µM) | > 64 | ≤ 0.125 | > 64 | 8 (≈ 10.7 µM) | ≤ 0.125 | 16 (≈ 21.4 µM) |
| CC[C@H]1OC(=O)[C@H](C)[C@@H](O[C@H]2C[C@@](C)(OC)[C@@H](O)[C@H](C)O2)[C@H](C)[C@@H](O[C@@H]2O[C@H](C)C[C@H](N(C)C)[C@H]2O)[C@](C)(OC)C[C@@H](C)C(=O)[C@H](C)[C@@H](O)[C@]1(C)O [CLARITHROMYCIN] | 4 (≈ 5.35 µM) | 0.25 (≈ 0.334 µM) | > 64 | > 64 | ≤ 0.125 | 32 (≈ 42.8 µM) | > 64 | 8 (≈ 10.7 µM) | > 64 | ≤ 0.125 | > 64 | 4 (≈ 5.35 µM) | ≤ 0.125 | 1 (≈ 1.34 µM) |
